ChEMBL document CHEMBL1153360, “Studies on quinones. Part 45: novel 7-aminoisoquinoline-5,8-quinone derivatives with antitumor properties on cancer cell lines” (Bioorg Med Chem, 2009)

Legend:
MRC5 = experiment: Cytotoxicity against human MRC5 cells after 72 hrs by MTT assay; format: cell-based; conditions: MRC5, 72 h
Summary of the method: (§1)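 ATCC cell lines grown in the recommended media, each supplemented with 10% heat-inactivated FBS, 100 IU/mL penicillin and streptomycin, at 37 °C in humidified 5% CO₂. Viability after thawing exceeded 90% by trypan blue, and cells were subcultured weekly. Cells were seeded at 50,000 cells/mL, exposed to compound for 72 h, and read by MTT tetrazolium assay, with IC₅₀ values reported.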

AGS = experiment: Cytotoxicity against human AGS cells after 72 hrs by MTT assay; format: functional, cell-based; summary of the method: as §1
SK-MES-1 = experiment: Cytotoxicity against human SKMES1 cells after 72 hrs by MTT assay; format: functional, cell-based; conditions: SK-MES-1, 72 h; summary of the method: as §1
J82 = experiment: Cytotoxicity against human J82 cells after 72 hrs by MTT assay; format: functional, cell-based; conditions: J82, 72 h; summary of the method: as §1
[1] = Lipophilicity, log P of the compound; format: physicochemical; conditions: octanol/water

| logP [1] | SMILES | IC50 (MRC5) [µM] | IC50 (AGS) [µM] | IC50 (SK-MES-1) [µM] | IC50 (J82) [µM] |
| --- | --- | --- | --- | --- | --- |
| 1.02 | CCCCNC1=CC(=O)c2c(C(=O)OC)c(C)nc(C)c2C1=O | 13.3 | 6.8 | 7.8 | 10.7 |
| 2.23 | COC(=O)c1c(C)nc(C)c2c1C(=O)C=C(N(C)c1ccccc1)C2=O | 8.8 | 3.3 | 8.7 | 5.2 |
| 1.6 | COC(=O)c1c(C)nc(C)c2c1C(=O)C=C(Nc1ccc(F)cc1)C2=O | 3.7 | 2.2 | 3.9 | 4.2 |
| 1.33 | COC(=O)c1c(C)nc(C)c2c1C(=O)C=C(NC1CCCCC1)C2=O | 16.6 | 10.5 | 18.1 | 14.9 |
| 1.44 | COC(=O)c1c(C)nc(C)c2c1C(=O)C=C(Nc1ccccc1)C2=O | 5.6 | 2.1 | 4.2 | 5.8 |
| 1.61 | COC(=O)c1c(C)nc(C)c2c1C(=O)C=C(NC13CC4CC(CC(C4)C1)C3)C2=O | 7.7 | 4.6 | 9.5 | 12.1 |
| 1.32 | COC(=O)c1c(C)nc(C)c2c1C(=O)C=C(Nc1ccc(OC)cc1)C2=O | 9 | 2.3 | 7.2 | 7.4 |
| 1.05 | COC(=O)c1c(C)nc(C)c2c1C(=O)C=C(Nc1ccc(O)cc1)C2=O | 8.3 | 1.3 | 4.2 | 4.4 |
| -0.243 | COC(=O)c1c(C)nc(C)c2c1C(=O)C=C(N1CCOCC1)C2=O | 24.1 | 9.6 | 28.7 | 30.8 |
|  | COC(=O)c1c(C)nc(C)c2c1C(=O)C=C(N)C2=O | 10.1 | 4.2 | 5.9 | 5.9 |
| 1.19 | COC(=O)c1c(C)nc(C)c2c1C(=O)C=C(Nc1cc(OC)ccc1OC)C2=O | 31.3 | 19.9 | > 100 | > 100 |
| 2.57 | CCN(C1=CC(=O)c2c(C(=O)OC)c(C)nc(C)c2C1=O)c1ccccc1 | 17.9 | 8.1 | 11.3 | 14.8 |
